Test results as given in ChEMBL document CHEMBL1142154, “High-level vancomycin-resistant Staphylococcus aureus isolates associated with a polymicrobial biofilm” (2007).
≈ marks a conversion by molar mass, not a printed value.

Experiments:
Format in all cases: functional
Enterococcus faecium [1] = assay: Antibacterial activity against Enterococcus faecium isolate 5750
Enterococcus faecalis [2] = assay: Antibacterial activity against Enterococcus faecalis isolate 5745
Enterococcus faecium [3] = assay: Antibacterial activity against Enterococcus faecium isolate 5749
Enterococcus faecium [4] = assay: Antibacterial activity against Enterococcus faecium isolate 5751
Enterococcus faecium [5] = assay: Antibacterial activity against Enterococcus faecium isolate 5753
Enterococcus faecalis [6] = assay: Antibacterial activity against Enterococcus faecalis isolate 5743
Enterococcus faecalis [7] = assay: Antibacterial activity against Enterococcus faecalis isolate 5742
Enterococcus faecalis [8] = assay: Antibacterial activity against Enterococcus faecalis isolate 5746
Enterococcus faecium [9] = assay: Antibacterial activity against Enterococcus faecium isolate 5752
How it was run: (§1)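 MICs by broth microdilution in cation-adjusted Mueller-Hinton broth, following CLSI guidelines. Test isolates were clinical VRE (E. faecium), MRSA and VRSA recovered from patient sites or from nephrostomy tube biofilm. Biofilm isolates were obtained by PBS lumen washes of tube segments, dilution in Butterfield buffer and plating on selective and blood agars at 35°C for 24 to 48 h.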

Enterococcus faecium [10] = assay: Antibacterial activity against Enterococcus faecium isolate 2547; how it was run: as §1
Enterococcus faecalis [11] = assay: Antibacterial activity against Enterococcus faecalis isolate 5744
Staphylococcus aureus [12] = assay: Antibacterial activity against vancomycin-resistant Staphylococcus aureus isolate 595; how it was run: as §1
Staphylococcus aureus [13] = assay: Antibacterial activity against methicillin-resistant Staphylococcus aureus isolate 5737; how it was run: as §1
Staphylococcus aureus [14] = assay: Antibacterial activity against methicillin-resistant Staphylococcus aureus isolate 5739; how it was run: as §1
Staphylococcus aureus [15] = assay: Antibacterial activity against methicillin-resistant Staphylococcus aureus isolate 5736; how it was run: as §1
Staphylococcus aureus [16] = assay: Antibacterial activity against vancomycin-resistant Staphylococcus aureus isolate 2514; how it was run: as §1
Staphylococcus aureus [17] = assay: Antibacterial activity against methicillin-resistant Staphylococcus aureus isolate 2513; how it was run: as §1
Staphylococcus aureus [18] = assay: Antibacterial activity against methicillin-resistant Staphylococcus aureus isolate 5733; how it was run: as §1
Staphylococcus aureus [19] = assay: Antibacterial activity against vancomycin-resistant Staphylococcus aureus isolate 5734; how it was run: as §1
Staphylococcus aureus [20] = assay: Antibacterial activity against methicillin-resistant Staphylococcus aureus isolate 5735; how it was run: as §1
Staphylococcus aureus [21] = assay: Antibacterial activity against methicillin-resistant Staphylococcus aureus isolate 2530; how it was run: as §1

| Molecule | MIC (Enterococcus faecium [1]) [µg/mL] | MIC (Enterococcus faecalis [2]) [µg/mL] | MIC (Enterococcus faecium [3]) [µg/mL] | MIC (Enterococcus faecium [4]) [µg/mL] | MIC (Enterococcus faecium [5]) [µg/mL] | MIC (Enterococcus faecalis [6]) [µg/mL] | MIC (Enterococcus faecalis [7]) [µg/mL] | MIC (Enterococcus faecalis [8]) [µg/mL] | MIC (Enterococcus faecium [9]) [µg/mL] | MIC (Enterococcus faecium [10]) [µg/mL] | MIC (Enterococcus faecalis [11]) [µg/mL] | MIC (Staphylococcus aureus [12]) [µg/mL] | MIC (Staphylococcus aureus [13]) [µg/mL] | MIC (Staphylococcus aureus [14]) [µg/mL] | MIC (Staphylococcus aureus [15]) [µg/mL] | MIC (Staphylococcus aureus [16]) [µg/mL] | MIC (Staphylococcus aureus [17]) [µg/mL] | MIC (Staphylococcus aureus [18]) [µg/mL] | MIC (Staphylococcus aureus [19]) [µg/mL] | MIC (Staphylococcus aureus [20]) [µg/mL] | other results |
| --- | --- | --- | --- | --- | --- | --- | --- | --- | --- | --- | --- | --- | --- | --- | --- | --- | --- | --- | --- | --- | --- |
| CC1(C)S[C@@H]2[C@H](NC(=O)Cc3ccccc3)C(=O)N2[C@H]1C(=O)O [PENICILLIN G] | 256 (≈ 766 µM) | 2 (≈ 5.98 µM) | 128 (≈ 383 µM) | 256 (≈ 766 µM) | 256 (≈ 766 µM) | 2 (≈ 5.98 µM) | 2 (≈ 5.98 µM) | 2 (≈ 5.98 µM) | 128 (≈ 383 µM) | 128 (≈ 383 µM) | 2 (≈ 5.98 µM) | – | – | – | – | – | – | – | – | – | – |
| C[C@H]1c2cccc(O)c2C(=O)C2=C(O)[C@]3(O)C(=O)C(C(N)=O)=C(O)[C@@H](N(C)C)[C@@H]3[C@@H](O)[C@@H]21.O [DOXYCYCLINE] | 16 | 4 | 8 | 16 | 8 | 4 | 4 | ≤ 0.25 | 16 | 16 | 8 | 4 | 0.5 | ≤ 0.25 | 4 | 4 | ≤ 0.25 | 4 | 8 | 4 | MIC (Staphylococcus aureus [21]): ≤ 0.25 µg/mL |
| O=C(N[C@H](CO)[C@H](O)c1ccc([N+](=O)[O-])cc1)C(Cl)Cl [CHLORAMPHENICOL] | 8 (≈ 24.8 µM) | 8 (≈ 24.8 µM) | 4 (≈ 12.4 µM) | ≤ 2 | 4 (≈ 12.4 µM) | 8 (≈ 24.8 µM) | 8 (≈ 24.8 µM) | 16 (≈ 49.5 µM) | 8 (≈ 24.8 µM) | 8 (≈ 24.8 µM) | 16 (≈ 49.5 µM) | – | – | – | – | – | – | – | – | – | – |
| C[C@H]1COc2c(N3CCN(C)CC3)c(F)cc3c(=O)c(C(=O)O)cn1c23.C[C@H]1COc2c(N3CCN(C)CC3)c(F)cc3c(=O)c(C(=O)O)cn1c23.O [LEVOFLOXACIN] | – | – | – | – | – | – | – | – | – | – | – | 16 | 16 | 16 | 16 | 16 | 16 | 16 | 16 | 16 | MIC (Staphylococcus aureus [21]): 16 µg/mL |
| CCC[C@@H]1C[C@@H](C(=O)N[C@@H]([C@H]2O[C@H](SC)[C@H](O)[C@@H](O)[C@H]2O)[C@H](C)Cl)N(C)C1 [CLINDAMYCIN] | – | – | – | – | – | – | – | – | – | – | – | > 8 | ≤ 0.12 | ≤ 0.12 | > 8 | > 8 | > 8 | > 8 | > 8 | > 8 | MIC (Staphylococcus aureus [21]): ≤ 0.12 µg/mL |
| CN(C)[C@@H]1C(O)=C(C(N)=O)C(=O)[C@@]2(O)C(O)=C3C(=O)c4c(O)cccc4[C@@](C)(O)[C@H]3C[C@@H]12 [TETRACYCLINE] | > 16 | > 16 | > 16 | > 16 | > 16 | > 16 | > 16 | ≤ 0.5 | > 16 | > 16 | > 16 | > 16 | ≤ 0.5 | ≤ 0.5 | 8 (≈ 18 µM) | > 16 | ≤ 0.5 | 8 (≈ 18 µM) | 16 (≈ 36 µM) | 8 (≈ 18 µM) | MIC (Staphylococcus aureus [21]): ≤ 0.5 µg/mL |
| CN[C@H](CC(C)C)C(=O)N[C@H]1C(=O)N[C@@H](CC(N)=O)C(=O)N[C@H]2C(=O)N[C@H]3C(=O)N[C@H](C(=O)N[C@H](C(=O)O)c4cc(O)cc(O)c4-c4cc3ccc4O)[C@H](O)c3ccc(c(Cl)c3)Oc3cc2cc(c3O[C@@H]2O[C@H](CO)[C@@H](O)[C@H](O)[C@H]2O[C@H]2C[C@](C)(N)[C@H](O)[C@H](C)O2)Oc2ccc(cc2Cl)[C@H]1O [VANCOMYCIN] | 256 (≈ 177 µM) | 2 (≈ 1.38 µM) | – | 256 (≈ 177 µM) | 256 (≈ 177 µM) | 2 (≈ 1.38 µM) | 2 (≈ 1.38 µM) | 2 (≈ 1.38 µM) | – | – | 2 (≈ 1.38 µM) | 64 (≈ 44.2 µM) | – | – | – | 32 (≈ 22.1 µM) | – | – | – | – | – |
| CC[C@H]1OC(=O)[C@H](C)[C@@H](O[C@H]2C[C@@](C)(OC)[C@@H](O)[C@H](C)O2)[C@H](C)[C@@H](O[C@@H]2O[C@H](C)C[C@H](N(C)C)[C@H]2O)[C@](C)(O)C[C@@H](C)C(=O)[C@H](C)[C@@H](O)[C@]1(C)O [ERYTHROMYCIN] | > 8 | > 8 | > 8 | > 8 | > 8 | > 8 | > 8 | > 8 | > 8 | > 8 | > 8 | > 8 | > 8 | > 8 | > 8 | > 8 | > 8 | > 8 | > 8 | > 8 | MIC (Staphylococcus aureus [21]): > 8 µg/mL |
| Cc1onc(-c2ccccc2)c1C(=O)N[C@@H]1C(=O)N2[C@@H]1SC(C)(C)[C@@H]2C(=O)O [OXACILLIN] | – | – | – | – | – | – | – | – | – | – | – | > 16 | > 16 | > 16 | > 16 | > 16 | > 16 | > 16 | > 16 | > 16 | MIC (Staphylococcus aureus [21]): > 16 µg/mL |
| GENTAMICIN | – | – | – | – | – | – | – | – | – | – | – | 32 | > 64 | > 64 | > 64 | 64 | < 4 | > 64 | > 64 | 16 | MIC (Staphylococcus aureus [21]): < 4 µg/mL |
| CO[C@H]1/C=C/O[C@@]2(C)Oc3c(C)c(O)c4c(O)c(c(/C=N/N5CCN(C)CC5)c(O)c4c3C2=O)NC(=O)/C(C)=C\C=C\[C@H](C)[C@H](O)[C@@H](C)[C@@H](O)[C@@H](C)[C@H](OC(C)=O)[C@@H]1C [RIFAMPIN] | 4 (≈ 4.86 µM) | 1 (≈ 1.22 µM) | > 4 | > 4 | > 4 | 1 (≈ 1.22 µM) | 1 (≈ 1.22 µM) | 2 (≈ 2.43 µM) | > 4 | > 4 | 0.5 (≈ 0.608 µM) | – | – | – | – | – | – | – | – | – | – |
| CN(C)c1ccc(O)c2c1C[C@H]1C[C@H]3[C@H](N(C)C)C(O)=C(C(N)=O)C(=O)[C@@]3(O)C(O)=C1C2=O [MINOCYCLINE] | 32 (≈ 69.9 µM) | 8 (≈ 17.5 µM) | 16 (≈ 35 µM) | 16 (≈ 35 µM) | 16 (≈ 35 µM) | 8 (≈ 17.5 µM) | 8 (≈ 17.5 µM) | 0.12 (≈ 0.262 µM) | 32 (≈ 69.9 µM) | 32 (≈ 69.9 µM) | 16 (≈ 35 µM) | – | – | – | – | – | – | – | – | – | – |
